The list is not random: actives were taken first. Their share in the collection is about 3.7%.
KCNK3 inh = human KCNK3 channel inhibition, primary screen; O14649; CHO-KCNK3 thallium flux, FluxOR fluorescence; active compounds read low; B-score at 10 µM; actives 0.84% (n = 340,000); AID 602410;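 active means B-score under library mean minus 4 SD, starting fluorescence ratio at most library mean plus 5 SD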;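 further: more negative B-score means stronger inhibition of thallium flux through KCNK3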
KCNQ1 block = inhibitors of human KCNQ1 potassium channel; actives 1.3% (n = 310,000); B-score at 10 µM; CHO-K1 KCNQ1, FluxOR thallium flux fluorescence; active compounds read high; AID 2642;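 active means compounds whose thallium flux B-score, printed positive for inhibition, exceeds three library SD while starting fluorescence stays within three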;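 further: channel opened by potassium depolarization with thallium stimulus after 20 min compound exposure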
KCNK9 inh = inhibitors of human KCNK9 two-pore domain potassium channel | AID 488922 | Q9NPC2 | B-score at 10 µM | actives 1.2% (n = 310,000) | HEK293 KCNK9, FluxOR thallium flux fluorescence; active compounds read low;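 active means ratio B-score over 3 SD below the library mean, with starting fluorescence within 5 SD of its mean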;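 further: negative B-score means less thallium flux so channel inhibition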
KCNQ1 act = potentiators or activators of human KCNQ1 potassium channel | CHO-K1 KCNQ1, thallium flux FluxOR fluorescence; active compounds read high | B-score at 10 µM | actives 0.35% (n = 310,000) | AID 2648;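 active means fluorescence ratio B-score, a plate-corrected score, at least three library SD, with initial intensity B-score within 5 SD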
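Doses: Single concentration per compound, DMSO matched to controls | Test system: KCNQ1-transfected CHO-K1 cells | Timing: 90 min dye loading and 20 min compound exposure, both at room temperature | Measured by: Kinetic FluxOR thallium fluorescence, 10-s 1-Hz baseline, 110-s post-stimulus read | Medium: Assay buffer with matched DMSO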
hERG protect = hERG (human) protection from proarrhythmic block | Q12809 | CHO-hERG, FluxOR thallium flux, dofetilide IC70 present | activation (rescue from dofetilide block), less the hit threshold, % at 10 µM | actives 0.51% (n = 310,000) | AID 1511;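 active means activation above the mean of controls blocked by dofetilide plus 5 SD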;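 further: thallium influx through hERG after potassium depolarization seen as dye fluorescence rise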
Kir21 inh = inhibitors of mouse Kir2.1 inward-rectifier potassium channel; actives 0.85% (n = 310,000); HEK293-Kir2.1, FluxOR thallium flux fluorescence; active compounds read low; B-score at 10 µM;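 active means fluorescence ratio B-score at or below minus 3 SD of library scores, with starting-brightness B-score within 2 SD, cut at about -4.2 in these data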;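 further: channel flux triggered by added potassium and thallium sulfate stimulus; B-score of peak minus minimum fluorescence over baseline after thallium stimulus; more negative B-score means stronger Kir2.1 block with less thallium influx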
KCNQ1 block val = confirmation of human KCNQ1 potassium channel inhibitors; shares compounds with KCNQ1 block; KCNQ1 cell line, FluxOR thallium flux fluorescence; inhibition, % at 10 µM; actives 93% (n = 1,600);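 active means primary screen active, with duplicate mean exceeding buffer control mean plus 3 SD of buffer wells, cut at about 28% in these data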;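 further: 0% = buffer control ratio and 100% = XE991 inhibitor control ratio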
CHO KCNQ1 ctr = KCNQ1 inhibitor counter-screen hit in parental CHO cells; parental CHO-K1, FluxOR thallium flux fluorescence ratio; active compounds read low; zero means no signal rise above baseline; actives 21% (n = 1,600); fluorescence ratio (Tl flux) at 10 µM; shares compounds with KCNQ1 block;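 active means mean of duplicate thallium-flux fluorescence ratios in parental host cells more than 5 SD below the buffer control mean, cut at about 0.38 in these data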;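 further: ratio is peak minus minimum fluorescence divided by baseline fluorescence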
KCNQ1 APC inh = confirmation of human KCNQ1 potassium channel inhibitors by electrophysiology; KCNQ1-CHO cells, automated patch clamp current; calls only at 10 µM; actives 20% (n = 490); shares compounds with KCNQ1 block;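 active means KCNQ1 current drop exceeding 3 SD of negative control wells, seen in both duplicate runs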;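 further: steady state current during a 2 s step from -80 to +40 mV; negative values mean current inhibition and positive values mean potentiation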
KCNQ2 inh = KCNQ1 inhibitor that also blocks rat KCNQ2 channel; inhibition, % at 10 µM; actives 71% (n = 1,600); KCNQ2 cells, FluxOR thallium flux fluorescence; shares compounds with KCNQ1 block; AID 651746;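 active means mean percent inhibition of the KCNQ2 thallium signal more than 5 SD above the buffer-only control wells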;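 further: KCNQ2 expressed in CHO cells; 0% = buffer control wells and 100% = XE-991 inhibitor control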
KCNQ1-KCNE1 inh = human KCNQ1/KCNE1 inhibition in KCNQ1 specificity screen; KCNQ1/KCNE1 cells, FluxOR thallium flux fluorescence; inhibition, % at 10 µM; shares compounds with KCNQ1 block; actives 77% (n = 1,600); AID 652147;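 active means mean percent inhibition of duplicate wells above the buffer-only control mean plus 3 SD of those controls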;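 further: 0% = buffer only wells and 100% = XE-991 inhibitor control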
KCNK9 inh conf = human KCNK9 inhibitor confirmation; shares compounds with KCNK9 inh; HEK293 KCNK9 cells, FluxOR thallium flux fluorescence; inhibition, % at 10 µM; actives 43% (n = 4,900);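 active means thallium signal inhibited by more than 5 SD of the compound-free buffer control wells, on both duplicate plates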;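 further: 0% = assay buffer control wells without compound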
Kir2-1 spec = tests whether KCNK9 modulators also affect mouse Kir2.1. shares compounds with KCNK9 inh. Kir2.1 cells, FluxOR thallium flux fluorescence. inhibition, % at 10 µM. actives 4% (n = 4,900). AID 492993;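 active means thallium signal drop more than 5 SD beyond the mean of the no-compound control wells, seen in both duplicate plates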;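 further: signal is fluorescence rise after thallium addition divided by baseline fluorescence; plate controls were assay buffer only for no effect and full block by chlorpromazine control for full effect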
HEK293 Tl ctr = second counter-screen for KCNK9 modulators: effect in non-induced cells; inhibition, % at 10 µM; AID 492997; actives 40% (n = 4,900); non-induced KCNK9-HEK293, FluxOR thallium flux; shares compounds with KCNK9 inh;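 active means thallium signal drop beyond 5 SD of the untreated control mean, on both duplicate plates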;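 further: plate controls were buffer only IC0 wells for no effect and SID17386958 at its maximal inhibitory level for full effect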
KCNK3 inh conf = human KCNK3 channel inhibition, confirmation assay; shares compounds with KCNK3 inh; CHO-KCNK3 thallium flux, FluxOR fluorescence; 0% buffer, 100% carvedilol maximal block; ratio percent of control, % at 10 µM; actives 99% (n = 2,400);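 active means ratio percent of control, averaged over triplicates, above buffer control mean plus 5 SD, cut at about 64% in these data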;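 further: ratio is the fluorescence rise from min to max over baseline after thallium stimulus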
KCNK3 uninduced = activity in cells without induced KCNK3 expression; thallium flux ratio (lower = more inhibition) at 10 µM; AID 651747; non-induced KCNK3 parental cells, FluxOR thallium flux; active compounds read low; actives 40% (n = 2,400); shares compounds with KCNK3 inh;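 active means thallium flux ratio, averaged over three wells, more than 5 SD below the buffer control mean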;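 further: host cells are CHO cells without KCNK3 induction; ratio is peak minus trough fluorescence over baseline then normalized to buffer controls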
* marks the source's active call; other numbers are inactive results; i = inactive; x = no result shown; + = active, no number.

SMILES | KCNK3 inh | KCNQ1 block | KCNK9 inh | KCNQ1 act | hERG protect | Kir21 inh | KCNQ1 block val | CHO KCNQ1 ctr | KCNQ1 APC inh | KCNQ2 inh | KCNQ1-KCNE1 inh | KCNK9 inh conf | Kir2-1 spec | HEK293 Tl ctr | KCNK3 inh conf | KCNK3 uninduced
CC(C)Cc1nc(N2CCN(C(=O)c3ccco3)CC2)c(C#N)c2c1CCCC2 | -10.2* | 11* | -16* | i | -8.9 | 0.4 | 116.0* | 0.318* | x | 116.7%* | i | 34.0%* | i | 28.5%* | 66.0* | i
COc1ccc(CCNC(=O)c2nn(C)c3c2CS(=O)(=O)c2ccccc2-3)cc1OC | i | i | i | i | -4.3 | 0.59 | x | x | x | x | x | x | x | x | x | x
Cc1ccc(SCCN2CCC(C(C)(C)C)CCC2=O)cc1 (centres undefined) | i | i | i | i | -8.6 | -0.68 | x | x | x | x | x | i | i | i | x | x
Fc1ccc(C2c3cccn3CCN2C(=S)Nc2cccc(F)c2)cc1 (centres undefined) | -10.2* | 9* | -7.53* | i | -16.0 | -0.41 | 118.5* | 0.388 | + | 116.0%* | 182.5%* | x | x | x | 134.7* | 0.151*
Cn1cccc1/C=N/NC(=O)c1cc2ccccc2cc1O | i | i | i | i | -4.6 | -1.88 | x | x | x | x | x | x | x | x | x | x
COC(=O)CNC(=O)C1CCN(S(=O)(=O)c2cnc[nH]2)CC1 | i | i | i | i | -6.8 | -0.16 | x | x | x | x | x | x | x | x | x | x
COc1ccc(CCNC(C(=O)Nc2cc(C)cc(C)c2)c2ccccc2)cc1 (centres undefined) | -14* | 12* | i | i | -15.6 | -2.27 | 87.5* | 0.369* | x | 122.3%* | 143.5%* | x | x | x | 117.7* | 0.139*
O=c1c2c(ncn2C2CCCC2)n(Cc2ccccc2)c(=O)n1CCOc1ccccc1 | i | i | i | i | -1.5 | -1.36 | x | x | x | x | x | i | i | i | x | x
Cc1csc2c(N3CCN(C(=O)c4ccc(C(C)(C)C)cc4)CC3)ncnc12 | -9.77* | 9* | i | i | -21.4 | 0.09 | 138.5* | 0.304* | x | 137.3%* | 169.5%* | x | x | x | 130.0* | i
CCN1C=C(Cc2ccccc2C)C2=C(C1)C(c1ccccc1C)C(C#N)=C(N)O2 (centres undefined) | -8.92* | 12* | -6.73* | i | -20.8 | -0.41 | 115.5* | 0.321* | x | 104.7%* | 103.5%* | x | x | x | 117.7* | 0.129*
Cc1nc(NS(=O)(=O)c2ccc(Cl)s2)c2c3c(sc2n1)CCCC3 | i | 7* | i | i | -18.2 | 0.23 | 79.0* | 0.471 | x | i | 66.0%* | i | i | i | x | x
Cc1ccc(NC(=S)NCc2ccccc2)cc1S(=O)(=O)N1CCCCC1 | -11.1* | 6* | i | i | -10.9 | -2.72 | 107.5* | 0.523 | i | 62.3%* | i | x | x | x | 116.3* | i
Cc1ccc(N/C(N)=N/c2nc(C)cc(N3CCCCC3)n2)c(C)c1 | -11.6* | 10* | i | i | -22.8 | -2.85 | 91.0* | 0.414 | + | 89.7%* | 51.0%* | x | x | x | 116.3* | i
CC(C)Oc1cccc(C(=O)C2CCCN(Cc3cccn3-c3ccccn3)C2)c1 (centres undefined) | i | 8* | i | i | -18.8 | -2.86 | 51.5* | 0.468 | x | 76.3%* | i | i | i | i | x | x
O=C(Nc1cccnc1)c1cc(-c2ccc(Br)cc2)nc2ccccc12 | -15.4* | 8* | -9.7* | i | -18.4 | -0.16 | 142.5* | 0.25* | x | 139.3%* | + | 33.0%* | i | i | 143.0* | i
O=C(O)/C(=C\c1ccccc1)c1ccccc1 | i | i | i | i | -9.3 | 0.37 | x | x | x | x | x | x | x | x | x | x
O=C(Nc1cccnc1)c1cc(-c2cccc(Br)c2)nc2ccccc12 | -12.1* | 15* | -9.21* | i | -17.8 | 0.86 | 147.5* | 0.306* | x | 130.3%* | 195.0%* | i | i | 38.0%* | 155.7* | 0.105*
O=C1c2ccccc2OC2(C=Cc3ccccc3O2)N1Cc1ccccc1 (centres undefined) | i | 7* | -13.7* | i | -9.4 | 0.02 | 116.0* | 0.376* | x | 109.0%* | 157.5%* | 46.5%* | i | 34.0%* | x | x
CC(C)n1nc(C(=O)Nc2nnc(SCc3c(Cl)cccc3Cl)s2)c2ccccc2c1=O | i | i | i | i | -14.6 | 0.05 | x | x | x | x | x | i | i | i | x | x
Cc1ccc2c(CN(C)Cc3ccc(OC(F)F)cc3)cc(=O)oc2c1C | -10.2* | 11* | i | i | -20.8 | 0.56 | 127.5* | 0.466 | i | 101.3%* | 135.0%* | x | x | x | 126.3* | 0.149*
CC(C)(C)NCCOCCOc1ccc(Cl)cc1C(C)(C)C | i | i | i | i | -5.4 | -1.03 | x | x | x | x | x | x | x | x | x | x
Cc1ccc(Cc2nnc3n(-c4ccccc4)nc(C(=O)c4ccccc4)n3c2=O)cc1 | i | i | i | i | -3.0 | 0.22 | x | x | x | x | x | i | i | i | x | x
O=C(CCC(=O)c1cccs1)OCc1ccc([N+](=O)[O-])cc1 | i | x | x | x | x | x | x | x | x | x | x | x | x | x | x | x
